Drawing on ChEMBL document CHEMBL1129032, “Synthesis and phospholipase A2 inhibitory activity of thielocin B3 derivatives” (J Med Chem, 1996), this text covers IC50 and Activity for 22 compounds.

Broadly, the IC50 is the concentration that inhibits the measured activity by half.

Test [1] concerns the target T1, Phospholipase A2, membrane associated (Homo sapiens, UniProt P14555).
T1 sequence (P14555 whole entry): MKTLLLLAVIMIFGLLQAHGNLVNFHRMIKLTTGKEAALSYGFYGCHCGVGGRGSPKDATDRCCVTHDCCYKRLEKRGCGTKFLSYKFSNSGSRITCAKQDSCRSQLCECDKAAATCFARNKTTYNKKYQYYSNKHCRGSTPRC
The test is described as follows: In vitro inhibition of human recombinant secretory Phospholipase A2 (group II). A digest of the protocol: (§1)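 PLA2 enzymes: recombinant human group I or II, or group II purified from rat platelets (single ~14 kDa band on SDS-PAGE). Substrate was 1-palmitoyl-2-[1-14C]linoleoyl-PE diluted with egg-yolk PE to 2000 dpm/nmol. Reaction started by adding enzyme, adjusted so hydrolysis stayed below 20%. Compounds in DMSO (2% final) against a DMSO control. IC50 read graphically from % inhibition vs log concentration, three independent experiments in duplicate.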

The next test concerns the target Phospholipase A2 (Homo sapiens, UniProt P04054). The test is described as follows: In vitro inhibition of human recombinant secretory Phospholipase A2 (group I). The method, boiled down: as §1
Test [2] deals with T2, Phospholipase A2, membrane associated (Rattus norvegicus, UniProt P14423).
T2 sequence (P14423 whole entry): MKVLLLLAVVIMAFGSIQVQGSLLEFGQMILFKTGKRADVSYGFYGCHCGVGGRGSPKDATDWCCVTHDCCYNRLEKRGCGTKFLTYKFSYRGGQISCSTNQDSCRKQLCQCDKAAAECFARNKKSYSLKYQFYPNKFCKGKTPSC
The test is described as follows: In vitro inhibition of rat secretory Phospholipase A2 (group II). A digest of the protocol:
as §1

The species named for test [3] is Rattus norvegicus. The test is described as follows: Inhibition of A-23187 stimulated Thromboxane B2 production from rat platelets by 10 uM. It counts as functional. Also on record: scale not given: the % may be the effect or the level left. The method, boiled down: (§2)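 Rat platelets from citrate-dextrose blood with PGE1 were sedimented and labelled with [3H]AA (20 µCi/mL, 2.0 h, room temperature), gel-filtered, and used at 5 × 10^8 cells/mL. Stimulation used A23187 2 µM (DMSO 0.4%) plus compound (DMSO 0.2%), stopped with 0.1 N HCl. [3H]AA and [3H]TXB2 were separated by TLC and counted. Result given as % of A23187-induced increase over DMSO control, mean ± SEM of three experiments.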

Test [4] is filed under the species Rattus norvegicus. The test is described as follows: Inhibition of A-23187 stimulated Arachidonic acid production from rat platelets by 10 uM. Type of test: functional. Also on record: scale not given: the % may be the effect or the level left. A digest of the protocol:
as §2

Test [5] deals with T1, Phospholipase A2, membrane associated. The test is described as follows: In vitro inhibition of human recombinant secretory Phospholipase A2 (group II); No inhibition. The method, boiled down:
as §1

The target of test [6] is T2, Phospholipase A2, membrane associated. The experiment in a line: In vitro inhibition of rat secretory Phospholipase A2 (group II); No inhibition. A digest of the protocol:
as §1

Chain of Phospholipase A2 (P04054 whole entry): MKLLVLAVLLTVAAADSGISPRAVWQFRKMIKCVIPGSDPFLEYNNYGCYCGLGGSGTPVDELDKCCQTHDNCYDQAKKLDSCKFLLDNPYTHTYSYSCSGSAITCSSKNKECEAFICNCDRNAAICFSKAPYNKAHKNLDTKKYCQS

As for `COc1c(C)c(OC(=O)c2c(C)c(C)c(OC(=O)CCC(=O)Oc3c(C)c(C)c(C(=O)Oc4c(C)c(C)c(C(=O)O)c(OC)c4C)c(OC)c3C)c(C)c2OC)c(C)c(C)c1C(=O)O`, the half-maximal inhibitory concentration (IC50) in test [1] came out at 940 nM; on Phospholipase A2 it was 60000 nM; in test [2], 40 nM.
As for `COc1ccc(Sc2ccc(OC)c(C(=O)Oc3c(C)c(C)c(C(=O)Oc4c(C)c(C)c(C(=O)O)c(OC)c4C)c(OC)c3C)c2)cc1C(=O)Oc1c(C)c(C)c(C(=O)Oc2c(C)c(C)c(C(=O)O)c(OC)c2C)c(OC)c1C`, the values for the Activity in the test filed under Rattus norvegicus [3] and in the test listed under Rattus norvegicus [4] were 0% and 2.8%, respectively. Also, the results for the half-maximal inhibitory concentration (IC50) (in test [1]; at Phospholipase A2; in test [2]) were 130 nM, 55000 nM and 49 nM, respectively.
`COc1c(C)c(OC)c(C(=O)Oc2c(C)c(C)c(C(=O)O)c(OC)c2C)c(C)c1Cc1c(C)c(C(=O)Oc2c(C)c(C)c(C(=O)O)c(OC)c2C)c(OC)c(C)c1OC`: the concentration for half-maximal inhibition (IC50) in test [1] is 2800 nM; at Phospholipase A2, 90000 nM; in test [2] it was 4600 nM.
On the same counts, the results for `COc1ccc(Sc2ccc(OC)c(C(=O)Oc3c(C)c(C)c(C(=O)Oc4c(C)c(C)c(C(=O)O)c(OC)c4C)c(OC)c3C)c2)cc1C(=O)O` are 4100 nM, 100000 nM and 2100 nM.
Regarding `COc1c(C)c(OC(=O)c2c(C)c(C)c(OC(=O)c3cc(=O)cc(C(=O)Oc4c(C)c(C)c(C(=O)Oc5c(C)c(C)c(C(=O)O)c(OC)c5C)c(OC)c4C)o3)c(C)c2OC)c(C)c(C)c1C(=O)O`, the figures for the Activity in the test listed under Rattus norvegicus [3] and in the test filed under Rattus norvegicus [4] were 46.3% and 55.2%, respectively. The IC50 was found to be 5800 nM in test [1], 100000 nM on Phospholipase A2 and 880 nM in test [2].
On the same counts, the results for `COc1c(C)c(OC(=O)c2c(C)c(C)c(OC(=O)/C=C/C(=O)Oc3c(C)c(C)c(C(=O)Oc4c(C)c(C)c(C(=O)O)c(OC)c4C)c(OC)c3C)c(C)c2OC)c(C)c(C)c1C(=O)O` are 65.8%, 70.7%, 2200 nM, more than 100000 nM and 330 nM.
In the same order, the values of `COc1c(C)c(OC(=O)c2c(C)c(C)c(OC(=O)c3cccc(C(=O)Oc4c(C)c(C)c(C(=O)Oc5c(C)c(C)c(C(=O)O)c(OC)c5C)c(OC)c4C)c3)c(C)c2OC)c(C)c(C)c1C(=O)O` are 0.1%, 49.2%, 230 nM, more than 100000 nM and 120 nM.
`COc1c(C)c(OC)c(C(=O)Oc2c(C)c(C)c(C(=O)Oc3c(C)c(C)c(C(=O)O)c(OC)c3C)c(OC)c2C)c(C)c1Cc1c(C)c(C(=O)Oc2c(C)c(C)c(C(=O)Oc3c(C)c(C)c(C(=O)O)c(OC)c3C)c(OC)c2C)c(OC)c(C)c1OC`: the half-maximal inhibitory concentration (IC50) in test [1] is 190 nM; on Phospholipase A2, more than 100000 nM; in test [2] it was 130 nM.
In the same order, the values of `Cc1c(O)c(Cc2c(C)c(C(=O)Oc3c(C)c(C)c(C(=O)Oc4c(C)c(C)c(C(=O)O)c(O)c4C)c(O)c3C)c(O)c(C)c2O)c(C)c(C(=O)Oc2c(C)c(C)c(C(=O)Oc3c(C)c(C)c(C(=O)O)c(O)c3C)c(O)c2C)c1O` are 2400 nM, more than 100000 nM and 950 nM.
In the same order, the values of `COc1c(C)c(OC(=O)c2c(C)c(C)c(OC(=O)c3c(C)c(CN[C@@H](C)c4ccccc4)c(O)c(C)c3O)c(C)c2OC)c(C)c(C)c1C(=O)O` are 840 nM, 60000 nM and 360 nM.
In the same order, the values of `COc1c(C)c(OC)c(C(=O)O)c(C)c1Cc1c(C)c(C(=O)Oc2c(C)c(C)c(C(=O)Oc3c(C)c(C)c(C(=O)O)c(OC)c3C)c(OC)c2C)c(OC)c(C)c1OC` are 3000 nM, more than 100000 nM and 3000 nM.
Regarding `COc1cc(OC)c(C(=O)Oc2c(C)c(C)c(C(=O)Oc3c(C)c(C)c(C(=O)O)c(OC)c3C)c(OC)c2C)cc1Oc1cc(C)c(OC)c(C(=O)Oc2c(C)c(C)c(C(=O)Oc3c(C)c(C)c(C(=O)O)c(OC)c3C)c(OC)c2C)c1`, the Activity was found to be 0% in the test listed under Rattus norvegicus [3] and 19.7% in the test listed under Rattus norvegicus [4]. Moreover, the IC50 in test [1] was found to be 240 nM; on Phospholipase A2 it was 6600 nM; in test [2], 35 nM.
On to `COc1ccc(S(=O)(=O)c2ccc(OC)c(C(=O)Oc3c(C)c(C)c(C(=O)Oc4c(C)c(C)c(C(=O)O)c(OC)c4C)c(OC)c3C)c2)cc1C(=O)Oc1c(C)c(C)c(C(=O)Oc2c(C)c(C)c(C(=O)O)c(OC)c2C)c(OC)c1C`, for which the values for the half-inhibitory concentration (IC50) (in test [1]; at Phospholipase A2; in test [2]) were 69 nM, 9000 nM and 50 nM, respectively.
Take `COc1ccc(Sc2ccc(OC)c(C(=O)Oc3c(C)c(C)c(C(=O)Oc4c(C)c(C)c(C(=O)OCOC(=O)C(C)(C)C)c(OC)c4C)c(OC)c3C)c2)cc1C(=O)Oc1c(C)c(C)c(C(=O)Oc2c(C)c(C)c(C(=O)OCOC(=O)C(C)(C)C)c(OC)c2C)c(OC)c1C`: the IC50 result in test [5] is “Not Active”; on Phospholipase A2, more than 100000 nM; in test [6], “Not Active”.
On to `COc1ccc(Oc2ccc(OC)c(C(=O)Oc3c(C)c(C)c(C(=O)Oc4c(C)c(C)c(C(=O)O)c(OC)c4C)c(OC)c3C)c2)cc1C(=O)Oc1c(C)c(C)c(C(=O)Oc2c(C)c(C)c(C(=O)O)c(OC)c2C)c(OC)c1C`, for which the Activity in the test listed under Rattus norvegicus [3] was 0%; in the test filed under Rattus norvegicus [4], 9%. For the same compound, the IC50 in test [1] was determined as 100 nM; on Phospholipase A2 it was 6500 nM; in test [2] it was 42 nM.
Regarding `COc1ccc([S+]([O-])c2ccc(OC)c(C(=O)Oc3c(C)c(C)c(C(=O)Oc4c(C)c(C)c(C(=O)O)c(OC)c4C)c(OC)c3C)c2)cc1C(=O)Oc1c(C)c(C)c(C(=O)Oc2c(C)c(C)c(C(=O)O)c(OC)c2C)c(OC)c1C`, the concentration for half-maximal inhibition (IC50) in test [1] was 260 nM; at Phospholipase A2 it was 11000 nM; in test [2], 120 nM.
In the same order, the values of `COc1ccc(Sc2ccc(OC)c(C(=O)Oc3c(C)c(C)c(C(=O)O)c(OC)c3C)c2)cc1C(=O)Oc1c(C)c(C)c(C(=O)O)c(OC)c1C` are 4800 nM, more than 100000 nM and 2500 nM.
In the same order, the values of `COc1ccc(Oc2ccc(OC)c(C(=O)Oc3c(C)c(C)c(C(=O)O)c(OC)c3C)c2)cc1C(=O)Oc1c(C)c(C)c(C(=O)O)c(OC)c1C` are 75000 nM, more than 100000 nM and 3400 nM.
As to `CC1=C(CC/C(C)=C/CCC2=CC[C@H](C3=CC(=O)O[C@H]3O)O[C@H]2O)C(C)(C)CCC1` [MANOALIDE], the 50% inhibitory concentration (IC50) in test [1] stood at 1500 nM; in test [2], 2000 nM.
On the same counts, the results for `CCN(CC)CCCC(C)Nc1c2ccc(Cl)cc2nc2ccc(OC)cc12` (stereo not drawn) [QUINACRINE] are 76000 nM and 320000 nM.
With `COc1c(C)c(OC(=O)c2c(C)c(C)c(OC(=O)C3=C(C)[C@@](C)(O)C4(O)Oc5c(C)c(OC)c(C(=O)Oc6c(C)c(C)c(C(=O)O)c(OC)c6C)c(C)c5C[C@@]4(C)C3=O)c(C)c2OC)c(C)c(C)c1C(=O)O` (stereo partly drawn) [THIELOCIN A1], the IC50 in test [1] was found to be 12000 nM; on Phospholipase A2, 135000 nM; in test [2], 3.3 nM.
In the case of `COc1c(C)c(OC(=O)c2c(C)c(C)c(OC(=O)c3c(C)cc(O)c(Cc4c(C)c(C(=O)Oc5c(C)c(C)c(C(=O)Oc6c(C)c(C)c(C(=O)O)c(OC)c6C)c(OC)c5C)c(O)c(C)c4O)c3O)c(C)c2OC)c(C)c(C)c1C(=O)O` [THIELOCIN B3], the Activity in the test filed under Rattus norvegicus [3] is listed as 43.7%; in the test listed under Rattus norvegicus [4], 60.3%. Besides, the IC50 is 76 nM in test [1], 18000 nM on Phospholipase A2 and 12 nM in test [2].
